In brackets after ≈: the same amount, converted by molar mass. Activity calls are given as the source filed them. No cut-off for these calls is given here.
Assays:
Escherichia coli [1] = test: Antibacterial activity against Escherichia coli C921-61 at upto 16 mM after 14 to 16 hrs by broth dilution method; format: functional, organism-based
Escherichia coli [2] = test: Antibacterial activity against Escherichia coli K10 at upto 16 mM after 14 to 16 hrs by broth dilution method; format: functional, organism-based
Staphylococcus aureus [3] = test: Antibacterial activity against Staphylococcus aureus Mu50 at upto 16 mM after 14 to 16 hrs by broth dilution method; format: functional, organism-based
Salmonella typhimurium [4] = test: Antibacterial activity against Salmonella enterica serovar Typhimurium LT2 at upto 16 mM after 14 to 16 hrs by broth dilution method; format: functional, organism-based; conditions: Salmonella enterica subsp. enterica serovar Typhimurium
Escherichia coli [5] = test: Antibacterial activity against Escherichia coli K12 at upto 16 mM after 14 to 16 hrs by broth dilution method; format: functional, organism-based
Staphylococcus aureus [6] = test: Antibacterial activity against Staphylococcus aureus N315 at upto 16 mM after 14 to 16 hrs by broth dilution method; format: functional, organism-based
Staphylococcus aureus [7] = test: Antibacterial activity against Staphylococcus aureus ATCC 3556 at upto 16 mM after 14 to 16 hrs by broth dilution method; format: functional, organism-based
Staphylococcus aureus [8] = test: Antibacterial activity against Staphylococcus aureus ATCC 3556 after 14 to 16 hrs by broth dilution method; format: functional
Staphylococcus aureus [9] = test: Antibacterial activity against Staphylococcus aureus Mu50 after 14 to 16 hrs by broth dilution method; format: functional
Staphylococcus aureus [10] = test: Antibacterial activity against Staphylococcus aureus N315 after 14 to 16 hrs by broth dilution method; format: functional
In short: (§1)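 CLSI broth dilution in cation-adjusted Mueller-Hinton broth with serial twofold dilutions, with or without spermine or spermidine added. Overnight cultures were diluted in saline to OD600 0.1–0.12, and about 10^5 CFU were inoculated. Incubation was 14–16 h at 37°C. MIC was confirmed in three independent experiments. E. coli acrA mutants were tested with 1 mM spermine; P. aeruginosa isolates with 1 mM spermine or 20 mM spermidine.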

Salmonella typhimurium [11] = test: Antibacterial activity against Salmonella enterica serovar Typhimurium LT2 after 14 to 16 hrs by broth dilution method; format: functional, Salmonella enterica subsp. enterica serovar Typhimurium
Escherichia coli [12] = test: Antibacterial activity against Escherichia coli C921-61 after 14 to 16 hrs by broth dilution method; format: functional
Escherichia coli [13] = test: Antibacterial activity against Escherichia coli K10 after 14 to 16 hrs by broth dilution method; format: functional
Escherichia coli [14] = test: Antibacterial activity against Escherichia coli K12 after 14 to 16 hrs by broth dilution method; format: functional
Pseudomonas aeruginosa [15] = test: Antibacterial activity against Pseudomonas aeruginosa T2095 after 14 to 16 hrs by broth dilution method; format: functional
Pseudomonas aeruginosa [16] = test: Antibacterial activity against Pseudomonas aeruginosa M38100A after 14 to 16 hrs by broth dilution method; format: functional
Pseudomonas aeruginosa [17] = test: Antibacterial activity against Pseudomonas aeruginosa F66336 after 14 to 16 hrs by broth dilution method; format: functional
Escherichia coli [18] = test: Antibacterial activity against Escherichia coli W4573 assessed as inhibition of AcrAB efflux pump after 14 to 16 hrs by broth dilution method; format: functional
Escherichia coli [19] = test: Antibacterial activity against Escherichia coli N43 acrA mutant assessed as inhibition of AcrAB efflux pump after 14 to 16 hrs by broth dilution method; format: functional; in short: as §1
Pseudomonas aeruginosa [20] = test: Antibacterial activity against Pseudomonas aeruginosa T15464 after 14 to 16 hrs by broth dilution method; format: functional; in short: as §1
Escherichia coli [21] = test: Antibacterial activity against Escherichia coli N818 delta acrA mutant assessed as inhibition of AcrAB efflux pump after 14 to 16 hrs by broth dilution method; format: functional; in short: as §1
Pseudomonas aeruginosa [22] = test: Antibacterial activity against Pseudomonas aeruginosa F4980 after 14 to 16 hrs by broth dilution method; format: functional; in short: as §1
Pseudomonas aeruginosa [23] = test: Antibacterial activity against Pseudomonas aeruginosa PAO1 after 14 to 16 hrs by broth dilution method; format: functional
Pseudomonas aeruginosa [24] = test: Antibacterial activity against Pseudomonas aeruginosa H4563 after 14 to 16 hrs by broth dilution method; format: functional
Pseudomonas aeruginosa [25] = test: Antibacterial activity against Pseudomonas aeruginosa M38100B after 14 to 16 hrs by broth dilution method; format: functional
Pseudomonas aeruginosa [26] = test: Antibacterial activity against Pseudomonas aeruginosa M22152 after 14 to 16 hrs by broth dilution method; format: functional; in short: as §1
Pseudomonas aeruginosa [27] = test: Antibacterial activity against Pseudomonas aeruginosa T6268 after 14 to 16 hrs by broth dilution method; format: functional

| SMILES | MIC (Staphylococcus aureus [8]) | MIC (Staphylococcus aureus [9]) | MIC (Staphylococcus aureus [10]) | MIC (Salmonella typhimurium [11]) | MIC (Escherichia coli [12]) | MIC (Escherichia coli [13]) | MIC (Escherichia coli [14]) | also measured |
| --- | --- | --- | --- | --- | --- | --- | --- | --- |
| NCCCCNCCCN |  |  |  |  |  |  |  | Activity (Escherichia coli [1]): inactive; Activity (Escherichia coli [2]): inactive; Activity (Staphylococcus aureus [3]): inactive; Activity (Salmonella typhimurium [4]): inactive; Activity (Escherichia coli [5]): inactive; Activity (Staphylococcus aureus [6]): inactive; Activity (Staphylococcus aureus [7]): inactive |
| CC1(C)S[C@@H]2[C@H](NC(=O)[C@H](N)c3ccc(O)cc3)C(=O)N2[C@H]1C(=O)O [AMOXICILLIN] | 1 µg/mL (≈ 2.74 µM) | 16 µg/mL (≈ 43.8 µM) | 16 µg/mL (≈ 43.8 µM) |  |  |  |  |  |
| CC1(C)S[C@@H]2[C@H](NC(=O)[C@H](N)c3ccccc3)C(=O)N2[C@H]1C(=O)O [AMPICILLIN] | 2 µg/mL (≈ 5.72 µM) | 64 µg/mL (≈ 183 µM) | 128 µg/mL (≈ 366 µM) | 4 µg/mL (≈ 11.4 µM) | 4 µg/mL (≈ 11.4 µM) | 8 µg/mL (≈ 22.9 µM) | 4 µg/mL (≈ 11.4 µM) |  |
| CC1(C)S[C@@H]2[C@H](NC(=O)[C@H](NC(=O)N3CCNC3=O)c3ccccc3)C(=O)N2[C@H]1C(=O)O [AZLOCILLIN] | 0.5 µg/mL (≈ 1.08 µM) | 16 µg/mL (≈ 34.7 µM) | 16 µg/mL (≈ 34.7 µM) | 16 µg/mL (≈ 34.7 µM) | 8 µg/mL (≈ 17.3 µM) | 16 µg/mL (≈ 34.7 µM) | 16 µg/mL (≈ 34.7 µM) |  |
| CCN1CCN(C(=O)N[C@@H](C(=O)N[C@@H]2C(=O)N3C(C(=O)O)=C(CSc4nnnn4C)CS[C@H]23)c2ccc(O)cc2)C(=O)C1=O [CEFOPERAZONE] | 1 µg/mL (≈ 1.55 µM) | > 1020 µg/mL | 4 µg/mL (≈ 6.2 µM) |  |  |  |  |  |
| CO/N=C(\C(=O)N[C@@H]1C(=O)N2C(C(=O)O)=C(COC(C)=O)CS[C@H]12)c1csc(N)n1 [CEFOTAXIME] | 0.5 µg/mL (≈ 1.1 µM) | > 1020 µg/mL | 2 µg/mL (≈ 4.39 µM) |  |  |  |  |  |
| CC(C)(O/N=C(\C(=O)N[C@@H]1C(=O)N2C(C(=O)[O-])=C(C[n+]3ccccc3)CS[C@H]12)c1csc(N)n1)C(=O)O [CEFTAZIDIME] | 8 µg/mL (≈ 14.6 µM) | 512 µg/mL (≈ 937 µM) | 32 µg/mL (≈ 58.5 µM) |  |  |  |  |  |
| CO/N=C(\C(=O)N[C@@H]1C(=O)N2C(C(=O)O)=C(CSc3nc(=O)c(O)nn3C)CS[C@H]12)c1csc(N)n1 [CEFTRIAXONE] | 2 µg/mL (≈ 3.61 µM) | > 1020 µg/mL | 4 µg/mL (≈ 7.21 µM) |  |  |  |  |  |
| O=C(Cc1cccs1)N[C@@H]1C(=O)N2C(C(=O)[O-])=C(C[n+]3ccccc3)CS[C@H]12 [CEPHALORIDINE] | < 0.06 µg/mL | 16 µg/mL (≈ 38.5 µM) | 1 µg/mL (≈ 2.41 µM) | 0.015 µg/mL (≈ 0.0361 µM) | 4 µg/mL (≈ 9.63 µM) | 8 µg/mL (≈ 19.3 µM) | 4 µg/mL (≈ 9.63 µM) |  |
| CC(=O)OCC1=C(C(=O)O)N2C(=O)[C@@H](NC(=O)Cc3cccs3)[C@H]2SC1 [CEPHALOTHIN] | 0.5 µg/mL (≈ 1.26 µM) | 64 µg/mL (≈ 161 µM) | 1 µg/mL (≈ 2.52 µM) |  |  |  |  |  |
| O=C(N[C@H](CO)[C@H](O)c1ccc([N+](=O)[O-])cc1)C(Cl)Cl [CHLORAMPHENICOL] | 8 µg/mL (≈ 24.8 µM) | 8 µg/mL (≈ 24.8 µM) | 8 µg/mL (≈ 24.8 µM) | 2 µg/mL (≈ 6.19 µM) | 4 µg/mL (≈ 12.4 µM) |  | 32 µg/mL (≈ 99 µM) | MIC (Pseudomonas aeruginosa [15]): 32 µg/mL (≈ 99 µM); MIC (Pseudomonas aeruginosa [16]): 4 µg/mL (≈ 12.4 µM); MIC (Pseudomonas aeruginosa [17]): 8 µg/mL (≈ 24.8 µM); MIC (Escherichia coli [18]): 8 µg/mL (≈ 24.8 µM); MIC (Escherichia coli [19]): 2 µg/mL (≈ 6.19 µM); MIC (Pseudomonas aeruginosa [20]): 32 µg/mL (≈ 99 µM); MIC (Escherichia coli [21]): 2 µg/mL (≈ 6.19 µM); MIC (Pseudomonas aeruginosa [22]): 32 µg/mL (≈ 99 µM); MIC (Pseudomonas aeruginosa [23]): 128 µg/mL (≈ 396 µM) |
| O=C(O)c1cn(C2CC2)c2cc(N3CCNCC3)c(F)cc2c1=O [CIPROFLOXACIN] | 0.25 µg/mL (≈ 0.754 µM) | 64 µg/mL (≈ 193 µM) | 1 µg/mL (≈ 3.02 µM) | ≤ 0.03 µg/mL | ≤ 0.03 µg/mL | ≤ 0.03 µg/mL | ≤ 0.03 µg/mL | MIC (Pseudomonas aeruginosa [24]): 128 µg/mL (≈ 386 µM); MIC (Pseudomonas aeruginosa [25]): 32 µg/mL (≈ 96.6 µM); MIC (Pseudomonas aeruginosa [26]): 4 µg/mL (≈ 12.1 µM); MIC (Pseudomonas aeruginosa [22]): 4 µg/mL (≈ 12.1 µM); MIC (Pseudomonas aeruginosa [27]): 4 µg/mL (≈ 12.1 µM) |

From ChEMBL document CHEMBL1145495, “Polyamine effects on antibiotic susceptibility in bacteria” (2007)
